Values after ≈ are worked out from the molar mass of the structure shown.

In data set [1] the test system is Acinetobacter pittii. The data set can be described thus: Antibacterial activity against Acinetobacter genomosp. 3 isolate 14 by Etest method. It counts as functional. The essentials:
(§1)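 MICs for AG3 clinical isolates were read by Etest following the manufacturer's instructions. Isolates were stored at –80°C in 10% Brucella glycerol broth before testing.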

In data set [2] the test system is Acinetobacter pittii. Put plainly: Antibacterial activity against Acinetobacter genomosp. 3 isolate 20 by Etest method. It counts as functional. The method, boiled down:
as §1

Data set [3] concerns Acinetobacter pittii. Put plainly: Antibacterial activity against Acinetobacter genomosp. 3 isolate 21 by Etest method. It counts as functional. The essentials: as §1
Data set [4] has as its system Acinetobacter pittii. Put plainly: Antibacterial activity against Acinetobacter genomosp. 3 isolate 52 by Etest method. It counts as functional. The essentials:
as §1

For data set [5], the system named is Acinetobacter pittii. The data set can be described thus: Antibacterial activity against Acinetobacter genomosp. 3 isolate 56 by Etest method. It counts as functional. The method, boiled down: as §1
The subject of data set [6] is Acinetobacter pittii. The data set can be described thus: Antibacterial activity against Acinetobacter genomosp. 3 isolate 60 by Etest method. It counts as functional. The essentials:
as §1

Data set [7] relates to Acinetobacter pittii. The data set can be described thus: Antibacterial activity against Acinetobacter genomosp. 3 isolate 65 by Etest method. It counts as functional. The method, boiled down: as §1
The subject of data set [8] is Acinetobacter pittii. The data set can be described thus: Antibacterial activity against Acinetobacter genomosp. 3 isolate 67 by Etest method. It counts as functional. The essentials:
as §1

For data set [9], the system named is Escherichia coli. The data set can be described thus: Antibacterial activity against Escherichia coli DH5alpha by Etest method. It counts as functional. The essentials:
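E. coli DH5α host strain, grown at 37°C in LB medium. MICs of β-lactams determined by Etest following the manufacturer's instructions.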

Data set [10] relates to Acinetobacter pittii. The data set can be described thus: Antibacterial activity against Acinetobacter genomosp. 3 isolate 69 by Etest method. It counts as functional. The essentials: as §1
Data set [11] has as its system Acinetobacter pittii. The data set can be described thus: Antibacterial activity against Acinetobacter genomosp. 3 isolate 90 by Etest method. It counts as functional. The essentials:
as §1

The subject of data set [12] is Acinetobacter pittii. The data set can be described thus: Antibacterial activity against Acinetobacter genomosp. 3 isolate 103 by Etest method. It counts as functional. The essentials:
as §1

Data set [13] concerns Acinetobacter pittii. The data set can be described thus: Antibacterial activity against Acinetobacter genomosp. 3 isolate 109 by Etest method. It counts as functional. The method, boiled down:
as §1

For data set [14], the system named is Acinetobacter pittii. Put plainly: Antibacterial activity against Acinetobacter genomosp. 3 isolate 128 by Etest method. It counts as functional. The essentials: as §1
Data set [15] has as its system Acinetobacter pittii. The data set can be described thus: Antibacterial activity against Acinetobacter genomosp. 3 isolate 195 by Etest method. It counts as functional. The essentials: as §1
Data set [16] has as its system Acinetobacter pittii. Put plainly: Antibacterial activity against Acinetobacter genomosp. 3 isolate 243 by Etest method. It counts as functional. The essentials: as §1
Data set [17] deals with Escherichia coli. Put plainly: Antibacterial activity against Escherichia coli DH5alpha carrying ampC gene of Acinetobacter genomosp. 3 isolate 14 by Etest method. It counts as functional. The essentials:
(§2)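 E. coli DH5α expressing the AG3 isolate ampC gene, PCR-amplified (high-fidelity system, 28 cycles) and cloned into BamHI/HindIII sites of pBGS18 (kanamycin marker) under the CTX-M-14 β-lactamase promoter. Grown at 37°C in LB, with kanamycin 50 µg/ml when needed. β-Lactam MICs determined by Etest per the manufacturer's instructions.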

Data set [18] concerns Escherichia coli. Put plainly: Antibacterial activity against Escherichia coli DH5alpha carrying ampC gene of Acinetobacter genomosp. 3 isolate 20 by Etest method. It counts as functional. The essentials: as §2
Data set [19] has as its system Escherichia coli. The data set can be described thus: Antibacterial activity against Escherichia coli DH5alpha carrying ampC gene of Acinetobacter genomosp. 3 isolate 56 by Etest method. It counts as functional. The method, boiled down:
as §2

For data set [20], the system named is Escherichia coli. The data set can be described thus: Antibacterial activity against Escherichia coli DH5alpha carrying ampC gene of Acinetobacter genomosp. 3 isolate 65 by Etest method. It counts as functional. The essentials:
as §2

Data set [21] relates to Escherichia coli. Put plainly: Antibacterial activity against Escherichia coli DH5alpha carrying ampC gene of Acinetobacter genomosp. 3 isolate 69 by Etest method. It counts as functional. The method, boiled down:
as §2

Data set [22] deals with Escherichia coli. The data set can be described thus: Antibacterial activity against Escherichia coli DH5alpha carrying ampC gene of Acinetobacter genomosp. 3 isolate 103 by Etest method. It counts as functional. The method, boiled down:
as §2

The test system of data set [23] is Escherichia coli. Put plainly: Antibacterial activity against Escherichia coli DH5alpha carrying ampC gene of Acinetobacter genomosp. 3 isolate 109 by Etest method. It counts as functional. The method, boiled down:
as §2

The test system of data set [24] is Escherichia coli. Put plainly: Antibacterial activity against Escherichia coli DH5alpha carrying ampC gene of Acinetobacter genomosp. 3 isolate 195 by Etest method. It counts as functional. The method, boiled down: as §2
In data set [25] the test system is CC(=O)OCC1=C(C(=O)O)N2C(=O)[C@@H](NC(=O)Cc3cccs3)[C@H]2SC1. The data set can be described thus: (§3) Activity of Acinetobacter genomosp. 3 isolate 195 ADC-18. The settings on record: Acinetobacter pittii. The essentials:
(§4)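 AmpC genes from AG3 clinical isolates were cloned into pGEX-6P-1 and expressed as GST fusions. The mature enzyme was purified free of GST, giving a 43 kDa SDS-PAGE band of 95% purity. Kinetics were read spectrophotometrically at 25°C in PBS with 20 mg/liter BSA, three repeats. For poor substrates, Km was taken as Ki in competitive assays with Centa as reporter substrate. Vmax came from the Michaelis-Menten equation at six times Km antibiotic.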

Data set [26] relates to CC(C)(O/N=C(\C(=O)N[C@@H]1C(=O)N2C(C(=O)[O-])=C(C[n+]3ccccc3)CS[C@H]12)c1csc(N)n1)C(=O)O. The data set is described as §3. The settings on record: Acinetobacter pittii. The essentials:
as §4

Data set [27] has as its system CO/N=C(\C(=O)N[C@@H]1C(=O)N2C(C(=O)O)=C(COC(N)=O)CS[C@H]12)c1ccco1. The data set is described as §3. To be noted: Acinetobacter pittii. The method, boiled down: as §4
For data set [28], the system named is CO[C@@]1(NC(=O)Cc2cccs2)C(=O)N2C(C(=O)O)=C(COC(N)=O)CS[C@@H]21. Described as §3. To be noted: Acinetobacter pittii. The method, boiled down: as §4
Data set [29] deals with CC(=O)OCC1=C(C(=O)O)N2C(=O)[C@@H](NC(=O)Cc3cccs3)[C@H]2SC1. The data set can be described thus: (§5) Ratio of Kcat to Km for Acinetobacter genomosp. 3 isolate 195 ADC-18. The settings on record: Acinetobacter pittii. The method, boiled down:
as §4

Data set [30] has as its system CO/N=C(\C(=O)N[C@@H]1C(=O)N2C(C(=O)O)=C(COC(N)=O)CS[C@H]12)c1ccco1. Described as §5. The settings on record: Acinetobacter pittii. The method, boiled down: as §4
Data set [31] relates to CO[C@@]1(NC(=O)Cc2cccs2)C(=O)N2C(C(=O)O)=C(COC(N)=O)CS[C@@H]21. The description is as §5. The settings on record: Acinetobacter pittii. The method, boiled down: as §4

Usually MIC stands for the least concentration at which growth counts as inhibited. Lower therefore signals inhibition by little substance. In the case of `CCN1CCN(C(=O)N[C@@H](C(=O)N[C@@H]2C(=O)N3[C@@H]2SC(C)(C)[C@@H]3C(=O)O)c2ccccc2)C(=O)C1=O` [PIPERACILLIN], the MIC in the data set on Acinetobacter pittii [1] was 16 µg/mL (≈ 30.9 µM); in the data set on Acinetobacter pittii [2] it was 24 µg/mL (≈ 46.4 µM); in the data set with Acinetobacter pittii [3], 24 µg/mL (≈ 46.4 µM); against Acinetobacter pittii [4], 12 µg/mL (≈ 23.2 µM); with Acinetobacter pittii [5], 12 µg/mL (≈ 23.2 µM); with Acinetobacter pittii [6], 24 µg/mL (≈ 46.4 µM). Also, the MIC against Acinetobacter pittii [7] was 16 µg/mL (≈ 30.9 µM); against Acinetobacter pittii [8], 16 µg/mL (≈ 30.9 µM); with Escherichia coli [9], 0.38 µg/mL (≈ 0.734 µM); with Acinetobacter pittii [10] it was 16 µg/mL (≈ 30.9 µM); against Acinetobacter pittii [11], 12 µg/mL (≈ 23.2 µM); with Acinetobacter pittii [12] it was 24 µg/mL (≈ 46.4 µM). In addition, the minimum inhibitory concentration (MIC) in the data set on Acinetobacter pittii [13] amounted to 16 µg/mL (≈ 30.9 µM); in the data set on Acinetobacter pittii [14], 12 µg/mL (≈ 23.2 µM); in the data set with Acinetobacter pittii [15], 24 µg/mL (≈ 46.4 µM); against Acinetobacter pittii [16] it was 32 µg/mL (≈ 61.8 µM); against Escherichia coli [17] it was 4 µg/mL (≈ 7.73 µM); against Escherichia coli [18], 4 µg/mL (≈ 7.73 µM). The MIC with Escherichia coli [19] was 3 µg/mL (≈ 5.8 µM); in the data set with Escherichia coli [20], 4 µg/mL (≈ 7.73 µM); with Escherichia coli [21], 3 µg/mL (≈ 5.8 µM); with Escherichia coli [22], 4 µg/mL (≈ 7.73 µM); in the data set with Escherichia coli [23] it was 4 µg/mL (≈ 7.73 µM); against Escherichia coli [24], 4 µg/mL (≈ 7.73 µM).

For `CO/N=C(\C(=O)N[C@@H]1C(=O)N2C(C(=O)O)=C(COC(C)=O)CS[C@H]12)c1csc(N)n1` [CEFOTAXIME], the MIC stood at 24 µg/mL (≈ 52.7 µM) against Acinetobacter pittii [1]; 16 µg/mL (≈ 35.1 µM) against Acinetobacter pittii [2]; 24 µg/mL (≈ 52.7 µM) with Acinetobacter pittii [3]; 12 µg/mL (≈ 26.3 µM) against Acinetobacter pittii [4]; 4 µg/mL (≈ 8.78 µM) in the data set on Acinetobacter pittii [5]; 24 µg/mL (≈ 52.7 µM) in the data set on Acinetobacter pittii [6]. Also, the minimal inhibitory concentration (MIC) in the data set with Acinetobacter pittii [7] amounted to 12 µg/mL (≈ 26.3 µM); against Acinetobacter pittii [8], 16 µg/mL (≈ 35.1 µM); with Escherichia coli [9] it was 0.064 µg/mL (≈ 0.141 µM); against Acinetobacter pittii [10] it was 16 µg/mL (≈ 35.1 µM); in the data set with Acinetobacter pittii [11], 12 µg/mL (≈ 26.3 µM); against Acinetobacter pittii [12], 16 µg/mL (≈ 35.1 µM). The MIC with Acinetobacter pittii [13] turned out to be 16 µg/mL (≈ 35.1 µM); with Acinetobacter pittii [14], 12 µg/mL (≈ 26.3 µM); with Acinetobacter pittii [15] it was 24 µg/mL (≈ 52.7 µM); with Acinetobacter pittii [16] it was 16 µg/mL (≈ 35.1 µM); with Escherichia coli [17], 0.75 µg/mL (≈ 1.65 µM); in the data set on Escherichia coli [18], 0.125 µg/mL (≈ 0.274 µM). For the same compound, the MIC against Escherichia coli [19] is 0.38 µg/mL (≈ 0.834 µM); in the data set with Escherichia coli [20], 25 µg/mL (≈ 54.9 µM); against Escherichia coli [21], 0.38 µg/mL (≈ 0.834 µM); against Escherichia coli [22] it was 0.75 µg/mL (≈ 1.65 µM); in the data set on Escherichia coli [23], 0.38 µg/mL (≈ 0.834 µM); in the data set on Escherichia coli [24], 0.75 µg/mL (≈ 1.65 µM).

Broadly, the Km is the substrate concentration at which the rate is half of its maximum. For orientation: kcat means the number of substrate molecules converted per active site and unit of time at saturation. A word on the kcat/Km: it is the turnover number divided by the Michaelis constant. In the case of “ADC-18 protein (Acinetobacter genomosp. 3) (from UniProt Q0VTS0)”, the Km was determined as 148 µM in [25], 84 µM in [26], 0.27 µM in data set [27] and 0.13 µM in data set [28]. Further, the kcat in [25] was 1420 s⁻¹; in [26], 0.02 s⁻¹; in data set [27], 0.48 s⁻¹; in data set [28], 0.27 s⁻¹. Besides, the values for the kcat/Km in [29], in data set [30] and in data set [31] were 9.57e+06 M⁻¹ s⁻¹, 1.79e+06 M⁻¹ s⁻¹ and 1.99e+06 M⁻¹ s⁻¹, respectively.

Source of the values: ChEMBL document CHEMBL1649124, “Genetic variability among ampC genes from acinetobacter genomic species 3” (Antimicrob Agents Chemother, 2009).
